Laboratory results reported in publication PMC4238911 (Cancer chemotherapy and pharmacology, 2011).
Read-outs that look alike come from different tables or passages of the source.

Experiments:
Trk kinase domain = details: cited from earlier work
[1] = test system: refractory high-risk neuroblastoma; assay: Tumor response; format: in vivo, human
Method in brief: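 Children received the oral test compound BID, 5 of 7 days, in 28-day cycles at 25–120 mg/M2/dose (3 + 3 escalation). Response was assessed after cycles 1, 2, 4 and 8, then every 4th cycle. Scoring used NANT criteria (modified International Neuroblastoma Response Criteria), with RECIST for measurable CT/MRI tumor and Curie score for MIBG lesions.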

TrkB = TrkB (Homo sapiens, UniProt Q16620); format: cell-based
[2] = previous trials; cited from earlier work
[3] = test system: JAK2-mutated (JAK2^V617F) myelofibrosis; details: 22 patients; cited from earlier work
[4] = Plasma pharmacokinetics of lestaurtinib; details: human, po
clinical = details: human, in vivo, po
[5] = subjects of N = 46, all dose levels
[6] = the other subject with mixed response, complete marrow response

Chain of TrkB (Q16620 32-822, species assumed): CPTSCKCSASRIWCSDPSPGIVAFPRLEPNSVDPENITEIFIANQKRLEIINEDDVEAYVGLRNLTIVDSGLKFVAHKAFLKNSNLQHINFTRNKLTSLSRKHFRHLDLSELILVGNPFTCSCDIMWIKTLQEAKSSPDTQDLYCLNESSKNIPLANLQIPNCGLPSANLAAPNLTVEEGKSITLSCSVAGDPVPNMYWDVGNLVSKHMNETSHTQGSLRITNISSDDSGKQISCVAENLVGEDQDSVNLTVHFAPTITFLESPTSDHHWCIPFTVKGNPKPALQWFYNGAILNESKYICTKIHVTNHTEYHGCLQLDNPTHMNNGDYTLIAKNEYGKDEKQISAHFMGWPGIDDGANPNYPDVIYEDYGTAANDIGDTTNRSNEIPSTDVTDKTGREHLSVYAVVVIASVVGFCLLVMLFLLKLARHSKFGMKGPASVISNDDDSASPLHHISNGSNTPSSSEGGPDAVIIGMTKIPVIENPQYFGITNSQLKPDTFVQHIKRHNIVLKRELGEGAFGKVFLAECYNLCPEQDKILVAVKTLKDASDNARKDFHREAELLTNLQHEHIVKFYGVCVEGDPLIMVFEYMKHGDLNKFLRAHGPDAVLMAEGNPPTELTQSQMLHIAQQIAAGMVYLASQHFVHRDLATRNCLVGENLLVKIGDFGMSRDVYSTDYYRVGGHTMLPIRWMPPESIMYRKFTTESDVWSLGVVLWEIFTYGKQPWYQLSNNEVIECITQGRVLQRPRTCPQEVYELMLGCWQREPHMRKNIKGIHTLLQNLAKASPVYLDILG

For `C[C@]12O[C@H](C[C@]1(O)CO)n1c3ccccc3c3c4c(c5c6ccccc6n2c5c31)CNC4=O` [lestaurtinib, Lestaurtinib], the “Subjects with transaminase elevation grade 3/4 or dose limiting” value (5 subjects, all dose levels) was 11%, the MTD (10 dose levels, 25–120 mg/M^2/dose BID) was “no MTD was defined” and the “Subjects with transaminase elevation grade 1/2” value (30 subjects, all dose levels) was 64%. The “Subjects with reversible pancreatitis (grade 2)” value (after prolonged treatment at higher dose levels) was 3 subjects, the “Hematologic DLTs” value (all dose levels) was “no hematologic DLTs identified” and the “# subjects with DLT during course 1” value (dose level 4, 55 mg/M^2/dose BID, 7 subjects entered) was 7 (1). The “# subjects with DLT during course 1” value (dose level 5, 70 mg/M^2/dose BID, 10 subjects entered) was 10 (2), the “# subjects with DLT during course 1” value (dose level 8, 120 mg/M^2/dose BID, 6 subjects entered) was 6 (1) and the “Subjects who came off study for toxicity” value (of 47 enrolled) was “three”. For the same compound, the “Concentration that competitively inhibits ATP binding to the Trk kinase domain” value (Trk kinase domain) was “nanomolar concentrations”, the “Duration of prolonged control of disease, median” value ([1]; 10 of 26 subjects at doses ≥ 70 mg/M^2/dose BID, range 5–28) was 10 cycles and the “Response/SD > 5 months” value ([1]; dose level 1–3, of total subjects at these dose levels) was 0/9 (total subjects at dose levels 1–3). The “Response/SD > 5 months” value ([1]; dose level 4–5 (2 SD)) was 2/22 (2 SD), the “Response/SD > 5 months” value ([1]; dose level 5a–8 (2 PR, 2 Mixed, 4 SD)) was 8/16 (2 PR, 2 Mixed, 4 SD) and the “Subjects who maintained a response or SD for at least 5 cycles” value ([1]; dose levels > 5, 10 of 26 subjects) was 38.5%. For the same compound, the “Patients who maintained a response or SD” value ([1]; dose levels ≥ 5a, 8/16) was 50%, the “Duration of maintained response or SD, median” value ([1]; dose levels ≥ 5a, 8/16 patients) was 10 months and the “Subjects with prolonged control of disease” value ([1]; doses ≥ 70 mg/M^2/dose BID, 10 of 26 subjects) was 38.5%. The “Duration of prolonged stable disease, median” value ([1]; nine subjects at dose levels ≥ 5) was 6 cycles, the “Marrow tumor content after treatment” value ([1]; one subject with prolonged stable disease, decreased from 75) was 2% and the “Urine catecholamine response: reduction in HVA” value ([1]; second subject with PR) was 15%. The “Urine catecholamine response: reduction in VMA” value ([1]; second subject with PR) was 44%, the “Duration of prolonged stable disease, median” value ([1]; six subjects, range 5–13) was 7 cycles and the “Number of treatment courses prior to PD: ≥17 months” value ([1]; subjects of 46) was 3/46. The “Number of treatment courses prior to PD: 11–16 months” value ([1]; subjects of 46, one of 3 stopped therapy after 13 cycles due to toxicity) was 3 ^b/46, the “Number of treatment courses prior to PD: 4–10 months” value ([1]; subjects of 46, one of 11 stopped therapy after 5 cycles due to toxicity) was 11 ^a/46 and the “Best overall response: Mixed” value [1, 5] was 3/46. The “Best overall response: PR” value [1, 5] was 2/46, the “Best overall response: Progressive disease” value [1, 5] was 21/46 and the “Best overall response: Stable disease” value [1, 5] was 20/46. For the same compound, the “Urine catecholamines: reduction in HVA” value [1, 6] was 15%, the “Urine catecholamines: reduction in VMA” value [1, 6] was 45% and the “Plasma inhibition of phospho-TrkB activity” value (TrkB; 1 h post-dosing, 120 mg/M^2) was “uniform inhibition”. For the same compound, the “Inhibition of phosphorylation of TrkB by immunoblotting” value (TrkB; plasma 1 h after lestaurtinib, days 5 and 26, all ten dose levels, 31 subjects) was “evident only in cells exposed to plasma from subjects treated at dose levels ≥ 6”, the “Sustained suppression of TrkB phosphorylation” value (TrkB; pre-drug/trough plasma samples, twice daily dosing) was “not evident” and the “Patients with grade 1/2 elevated LFTs possibly related to lestaurtinib” value [2] was at most 30%. For the same compound, the “Median duration of response” value [3] was 14 months, the Overall response rate [3] was 27% and the Tmax [4] was 1 to 2 h. It also gave an AUC(0-inf) ([4]; 25 mg/m2) of 39500 ng·h/mL, a Cmax ([4]; 25 mg/m2) of 2400 ng/mL and an AUC(0-inf) ([4]; 35 mg/m2) of 41300 ng·h/mL. For the same compound, the AUC(0-inf) ([4]; 45 mg/m2) was 16400 ng·h/mL, the AUC(0-t) ([4]; 45 mg/m2) was 15900 ng·h/mL and the Tmax ([4]; 45 mg/m2) was 1 h. The AUC(0-inf) ([4]; 55 mg/m2) was 40800 ng·h/mL, the Cmax ([4]; 55 mg/m2) was 4900 ng/mL and the AUC(0-t) ([4]; 62.5 mg/m2) was 26600 ng·h/mL. For the same compound, the Tmax ([4]; 62.5 mg/m2) was 1 h, the AUC(0-inf) ([4]; 70 mg/m2) was 15800 ng·h/mL and the AUC(0-t) ([4]; 70 mg/m2) was 15000 ng·h/mL. For the same compound, the Cmax ([4]; 70 mg/m2) was 3810 ng/mL, the Cmax ([4]; 77.5 mg/m2) was 3680 ng/mL and the Tmax ([4]; 77.5 mg/m2) was 2 h. It also gave an AUC(0-inf) ([4]; 85 mg/m2) of 15600 ng·h/mL, a Cmax ([4]; 85 mg/m2) of 3460 ng/mL and a Tmax ([4]; 85 mg/m2) of 1 h. The AUC(0-t) ([4]; 92.5 mg/m2) was 37100 ng·h/mL, the Cmax ([4]; 92.5 mg/m2) was 8740 ng/mL and the Tmax ([4]; 92.5 mg/m2) was 1 h. It also gave an AUC(0-inf) ([4]; 120 mg/m2) of 39500 ng·h/mL, an AUC(0-t) ([4]; 120 mg/m2) of 34900 ng·h/mL and a Tmax ([4]; 120 mg/m2) of 1.5 h. For the same compound, the AUC(0-t) (clinical; 25 mg/m2) was 29500 ng·h/mL, the Tmax (clinical; 25 mg/m2) was 1.5 h and the half-life (clinical; 25 mg/m2) was 10.5 ± 3.6 h. It also gave an AUC(0-t) (clinical; 35 mg/m2) of 37500 ng·h/mL, a Cmax (clinical; 35 mg/m2) of 3390 ng/mL and a Tmax (clinical; 35 mg/m2) of 2 h. It also gave a half-life (clinical; 35 mg/m2) of 7 h, a Cmax (clinical; 45 mg/m2) of 3060 ng/mL and a half-life (clinical; 45 mg/m2) of 4.5 ± 1.2 h. For the same compound, the AUC(0-t) (clinical; 55 mg/m2) was 34900 ng·h/mL, the Tmax (clinical; 55 mg/m2) was 1 h and the half-life (clinical; 55 mg/m2) was 6 ± 3.4 h. It also gave an AUC(0-inf) (clinical; 62.5 mg/m2) of 28900 ng·h/mL, a Cmax (clinical; 62.5 mg/m2) of 4500 ng/mL and a half-life (clinical; 62.5 mg/m2) of 4.3 ± 0.9 h. It also gave a Tmax (clinical; 70 mg/m2) of 1 h, a half-life (clinical; 70 mg/m2) of 3.6 ± 1.4 h and an AUC(0-inf) (clinical; 77.5 mg/m2) of 54800 ng·h/mL. The AUC(0-t) (clinical; 77.5 mg/m2) was 47500 ng·h/mL, the half-life (clinical; 77.5 mg/m2) was 8.2 h and the AUC(0-t) (clinical; 85 mg/m2) was 15500 ng·h/mL. The half-life (clinical; 85 mg/m2) was 3.9 h, the AUC(0-inf) (clinical; 92.5 mg/m2) was 51500 ng·h/mL and the half-life (clinical; 92.5 mg/m2) was 4.3 h. It also gave a Cmax (clinical; 120 mg/m2) of 3510 ng/mL and a half-life (clinical; 120 mg/m2) of 7.9 h.
